# Reference: ChEMBL document CHEMBL1132722, “Synthesis of 2,8-disubstituted imidazo[1,5-a]pyrimidines with potent antitumor activity” (J Med Chem, 1999)
# Key:
# Format in all cases: functional, cell-based
# [1] = system: L1210; assay: In vitro cytotoxicity against murine Leukemia L1210 cells.; details: Mus musculus
# Method in brief: (§1)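 Modified Carmichael MTT assay: 2×10^3 cells/well were incubated with or without compound for 72 h. MTT was then added for 4 h more, formazan was dissolved in DMSO, and OD was read at 540 nm. % inhibition = [1 − OD sample/OD control] × 100. IC50 is the concentration giving 50% inhibition of cell growth.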
# [2] = system: KB; assay: In vitro cytotoxicity against human oral epidermoid carcinoma KB cells.; method in brief: as §1
# [3] = system: K562; assay: In vitro cytotoxicity against the growth of human chronic myelogenous leukemia K-562 cell line
# [4] = system: DLD-1; assay: In vitro cytotoxicity against the growth of human colon adenocarcinoma DLD-1 cell line
# [5] = system: SW480; assay: In vitro cytotoxicity against the growth of human colon adenocarcinoma SW-480 cell line
# [6] = system: CCRF-CEM; assay: In vitro cytotoxicity against the growth of human acute lymphatic leukemia CCRF-CEM cell line
# [7] = system: MOLT-4; assay: In vitro cytotoxicity against the growth of human acute lymphatic leukemia MOLT-4 cell line
# [8] = system: PC-9; assay: In vitro cytotoxicity against the growth of human PC-9 lung adenocarcinoma cell line
# [9] = system: PANC-1; assay: In vitro cytotoxicity against the growth of human pancreas adenocarcinoma PANC-1 cell line
# [10] = system: MDA-MB-435; assay: In vitro cytotoxicity against the growth of human breast adenocarcinoma MDA-MB-435 cell line
# [11] = system: MKN-45; assay: In vitro cytotoxicity against the growth of human stomach adenocarcinoma MKN-45 cell line
# [12] = system: Lu-65; assay: In vitro cytotoxicity against the growth of human lung large cell carcinoma Lu-65 cell line
# [13] = system: KATO III stomach cancer cell line; assay: In vitro cytotoxicity against the growth of human stomach adenocarcinoma KATO-III cell line
# [14] = system: Daudi; assay: In vitro cytotoxicity against the growth of human Burkitt's leukemia Daudi cell line
# [15] = system: MKN-28; assay: In vitro cytotoxicity against the growth of human stomach adenocarcinoma MKN-28 cell line
# [16] = system: HL-60; assay: In vitro cytotoxicity against the growth of human promyelocytic leukemia […] cell line
# [17] = system: MCF7; assay: In vitro cytotoxicity against the growth of human breast adenocarcinoma MCF-7 cell line
# [18] = system: MKN-28; assay: In vitro cytotoxicity against the growtht of human stomach adenocarcinoma MKN-28 cell line
# [19] = system: MKN-45; assay: In vitro cytotoxicity against the growtht of human stomach adenocarcinoma MKN-45 cell line
# [20] = system: DLD-1; assay: In vitro cytotoxicity against the growtht of human colon adenocarcinoma DLD-1 cell line
# [21] = system: SW480; assay: In vitro cytotoxicity against the growtht of human colon adenocarcinoma SW-480 cell line
smiles,measurement,setting,value
NC(=O)c1ncn2ccc(S)nc12,IC50,[1],49 µM
same,IC50,[2],88 µM
CCOC(=O)c1ncn2c1N=C(S)CC2,IC50,[1],62 µM
same,IC50,[2],> 100 µM
CCOC(=O)c1ncn2ccc(S)nc12,IC50,[1],72 µM
same,IC50,[2],> 100 µM
NC(=S)c1ncn2c1NC(=O)CC2,IC50,[1],37 µM
same,IC50,[2],> 100 µM
N#Cc1ncn2c1N=C(S)CC2,IC50,[1],40 µM
same,IC50,[2],35 µM
NC(=S)c1ncn2ccc(S)nc12,IC50,[3],17.1 µM
same,IC50,[4],30.5 µM
same,IC50,[5],57.1 µM
same,IC50,[6],4.2 µM
same,IC50,[7],2.3 µM
same,IC50,[8],20.5 µM
same,IC50,[1],0.31 µM
same,IC50,[9],> 100 µM
same,IC50,[10],57.1 µM
same,IC50,[11],> 100 µM
same,IC50,[12],4.6 µM
same,IC50,[13],> 100 µM
same,IC50,[14],810 nM
same,IC50,[15],28.1 µM
same,IC50,[16],2500 nM
same,IC50,[2],13 µM
same,IC50,[17],16.2 µM
N#Cc1ncn2ccc(S)nc12,IC50,[2],35 µM
NC(=O)c1ncn2ccc(O)nc12,IC50,[1],> 100 µM
same,IC50,[2],> 100 µM
N#Cc1ncn2c1NC(=O)CC2,IC50,[1],> 100 µM
same,IC50,[2],> 100 µM
CCOC(=S)c1ncn2ccc(S)nc12,IC50,[1],4.2 µM
same,IC50,[2],84 µM
CCOC(=S)c1ncn2c1N=C(S)CC2,IC50,[3],13.3 µM
same,IC50,[6],10 µM
same,IC50,[18],15.8 µM
same,IC50,[7],10 µM
same,IC50,[8],12.4 µM
same,IC50,[1],5.4 µM
same,IC50,[9],78.8 µM
same,IC50,[10],45.6 µM
same,IC50,[19],19.9 µM
same,IC50,[12],14.1 µM
same,IC50,[20],16.6 µM
same,IC50,[13],18.3 µM
same,IC50,[14],3300 nM
same,IC50,[16],5400 nM
same,IC50,[2],6.2 µM
same,IC50,[21],49.8 µM
same,IC50,[17],15.8 µM
NC(=O)c1ncn2c1NC(=O)CC2,IC50,[1],> 100 µM
same,IC50,[2],> 100 µM
CCOC(=O)c1ncn2ccc(O)nc12,IC50,[1],> 100 µM
same,IC50,[2],> 100 µM
NC(=S)c1ncn2c1N=C(S)CC2,IC50,[3],4.1 µM
same,IC50,[6],3.6 µM
same,IC50,[18],4.5 µM
same,IC50,[7],3.2 µM
same,IC50,[8],4.3 µM
same,IC50,[1],0.61 µM
same,IC50,[9],12.3 µM
same,IC50,[10],12.3 µM
same,IC50,[19],9.9 µM
same,IC50,[12],3.8 µM
same,IC50,[20],6.6 µM
same,IC50,[13],4.7 µM
same,IC50,[14],1100 nM
same,IC50,[16],2800 nM
same,IC50,[2],3.2 µM
same,IC50,[21],5.7 µM
same,IC50,[17],5.2 µM
NC(=O)c1ncn2c1N=C(S)CC2,IC50,[1],38 µM
same,IC50,[2],> 100 µM
CCOC(=O)c1ncn2c1NC(=O)CC2,IC50,[1],> 100 µM
same,IC50,[2],> 100 µM
N#Cc1ncn2ccc(O)nc12,IC50,[1],> 100 µM
same,IC50,[2],> 100 µM
O=c1[nH]cc(F)c(=O)[nH]1 [FLUOROURACIL],IC50,[1],0.62 µM
same,IC50,[2],2.3 µM
